DENV2 CPE: inhibitors of DENV2 cytopathic effect; DENV2-infected cells, cytopathic effect rescue, plate reader; CPE inhibition, % at 9.99 µM; 350,000 tested, 1.7% active; in the data active = CPE inhibition above about 20%, passing the limit was not always enough; inconclusive = no clear call, values can overlap the other calls; tested in BHK-21 cells;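 note: 0% = median of neutral control wells and 100% = median of positive control wells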
C2C12 statin: suppression of simvastatin myotoxicity; C2C12 myotubes + simvastatin, ATP luminescence, 48 h; scaled: DMSO 0, geranylgeraniol control 100; rescue of ATP level, % at 7.49 µM; 330,000 tested, 0.78% active; AID 602340;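 active = mean ATP rescue above about 67%, or every replicate alone reaching that limit, limit read from the data, passing the limit was not always enough; inconclusive = no clear call, values can overlap the other calls; inactive = mean under the limit and some replicate under it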;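 note: myotubes were challenged with 10 µM simvastatin during compound exposure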
FGF22 binding: shifts melting point of recombinant human FGF22; Q9HCT0; recombinant FGF22 thermal shift, SYPRO orange fluorescence; percent of sucrose octasulfate shift, DMSO zero; 340,000 tested, 1.5% active; activity (Tm shift, normalised), % at 9.99 µM; AID 651658;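 active = mean Tm shift, scaled 0 neutral to 100 positive control, at about 1.3% or above, every replicate too, limit read from the data; inconclusive = no clear call, values can overlap the other calls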
Target sequence (Q9HCT0 whole entry, looked up): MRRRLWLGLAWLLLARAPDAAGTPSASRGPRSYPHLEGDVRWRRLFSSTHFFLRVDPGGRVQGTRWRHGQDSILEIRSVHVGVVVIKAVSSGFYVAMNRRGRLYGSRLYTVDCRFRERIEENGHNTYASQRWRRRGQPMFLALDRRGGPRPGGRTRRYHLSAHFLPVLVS
PglD inh: blocks C. jejuni PglD acetyltransferase activity. 360,000 tested, 0.098% active. inhibition, % at 12.5 µM. purified PglD enzyme, DTNB colorimetric CoA detection. AID 602405; in the data active = inhibition above about 16%, passing the limit was not always enough; inconclusive = no clear call, values can overlap the other calls
XiGFP reactiv: reactivates the inactive X chromosome in mouse fibroblasts | activation, % at 7.58 µM | 360,000 tested, 0.055% active | XiGFP mouse fibroblasts, % GFP-positive cells imaging, 3 d; cells co-treated with 5-aza-dC sensitizer; scaled so ellipticine positive control = 100% | AID 743238;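 active = mean normalized replicate activation at least 10% and every replicate at or above 10%; inconclusive = only one of the two criteria met; inactive = mean below 10% and not all replicates reach 10%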;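 note: 0% = median of on-plate neutral control wells and 100% = ellipticine 6 µM median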
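Schedule: 3 d treatment, 15 min room-temperature fixation; system: 68-5-11 XiGFP fibroblast line; buffer or medium: DMEM plus 5-aza-dC sensitizer; control set: ellipticine 6 µM positive control; compound: one concentration, pinned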
E-sel inducer: induces E-selectin expression in human endothelial cells; P16581; HUVEC E-selectin immunofluorescence imaging; normalized: neutral wells 0, TNF-alpha wells 100; activation, % at 7.58 µM; 260,000 tested, 0.37% active; AID 686992;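 active = mean E-selectin-positive cell signal at least 10% of the positive control, reached in at least 60% of replicates, without over 20% cell loss; inconclusive = no rule given, readout overlaps actives, possibly toxicity-flagged; inactive = the rest, including those meeting only one limit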
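Read-out: % PE-positive cells | Test system: HUVEC | Doses: One compound dose added by pin transfer | Buffer or medium: EGM-2 over gelatin coat | Signal: Immunofluorescence imaging | Benchmarks: TNF-alpha, DMSO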
Numbers without * were called inactive; ? = inconclusive; / = not tested or not shown. Rows were chosen to be rich in hits. Some 3.3% of all compounds tested hit in one or more screens of this group.

SMILES	DENV2 CPE	C2C12 statin	FGF22 binding	PglD inh	XiGFP reactiv	E-sel inducer
O=C1CC2c3ccccc3C1C1C(=O)N(CCc3ccccc3)C(=O)C21 (stereo not given)	-2	3	43*	/	0	0
CO[C@H]1CN(C)C(=O)c2ccc(NS(=O)(=O)c3ccc(-c4ccccc4)cc3)cc2OC[C@@H](C)NC[C@@H]1C	29*	/	0	/	2	0
C[C@@H](NC(=O)c1ncn(C)c1C(=O)N[C@H](C)c1ccccc1)c1ccccc1	90*	9	0	13	0	0
C[C@H]1CN([C@@H](C)CO)C(=O)c2ccccc2-c2ccccc2CO[C@H]1CN(C)Cc1ccccc1C(F)(F)F	21*	/	-1	/	0	0
CN(C)C(=O)C[C@H]1CC[C@@H]2[C@H](COC[C@H](O)CN2CC2CC2)O1	?	-6	0	2	0	0
COc1ccc(-c2sc(Nc3ccccc3)n[n+]2-c2ccccc2)cc1Br	/	4	0	8	0	0
COc1ccc(NC(=O)N(C)C[C@H]2Oc3ccc(NC(=O)Cn4cnnn4)cc3C(=O)N([C@H](C)CO)C[C@H]2C)cc1	1	?	0	5	0	-4
O=C(Nc1ccc(-c2csc(Nc3cccc(C(F)(F)F)c3)n2)cc1)c1cc([N+](=O)[O-])cc(C(F)(F)F)c1	135*	4	0	-5	0	/
CC(C)NC(=O)Nc1ccc2c(c1)C(=O)N(C)[C@@H]1CC[C@H](CC(=O)NCC(F)(F)F)O[C@H]1CO2	2	3	0	9	0	0
COc1ccc(CN(C)C[C@@H]2Oc3ccc(NC(=O)CCCN(C)C)cc3C(=O)N([C@H](C)CO)C[C@H]2C)cc1	0	-4	0	1	1	-16
CC1(C(=O)Nc2ccc3c(c2)OCCO3)CCC(=O)N1CCOc1ccccc1 (stereo not given)	-2	30	0	1	0	0
C[C@H](CO)N1C[C@H](C)[C@H](CN(C)C)Oc2ccc(NS(=O)(=O)c3cn(C)cn3)cc2CC1=O	-6	7	0	4	0	0
COc1cc(CC(=O)OCn2nnc3ccccc3c2=O)cc(OC)c1OC	-2	/	44*	/	0	/
Cc1cccc(OC(C)C(=O)Nc2nc(-c3ccncc3)cs2)c1 (stereo not given)	106*	-8	0	-6	0	0
O=C(c1cccc(F)c1)N1CC(=O)N2[C@H](C1)[C@@H](c1ccc(-c3cccnc3)cc1)[C@@H]2CO	-4	/	/	/	0	0
C[C@@H]1CCCCO[C@@H](CN(C)Cc2ccc(C(F)(F)F)cc2)[C@H](C)CN([C@@H](C)CO)C(=O)c2cc(NC(=O)c3ccncc3)ccc2O1	-1	121*	0	0	0	0
C[C@@H]1CCCCO[C@H](CN(C)S(=O)(=O)c2cn(C)cn2)[C@@H](C)CN([C@H](C)CO)C(=O)c2cc(NC(=O)Nc3cccc4ccccc34)ccc2O1	5	/	1.7*	2	0	0
Cn1nnc(-c2ccc(OCc3ccccc3F)cc2)n1	/	-13	/	-2	/	/
CCNS(=O)(=O)c1ccc(NC(=S)NCC2CCCO2)cc1 (stereo not given)	1	/	43*	/	0	-1
CCC(=O)Nc1c(C#N)c2nc3ccccc3nc2n1-c1ccccc1C	/	192*	/	2	/	/
C[C@H]1CN([C@@H](C)CO)C(=O)c2cc(C#CCN(C)C)cnc2O[C@@H]1CN(C)C(=O)c1ccc(F)cc1	-1	-5	1	-3	-1	0
C/C(=N\N1CCN(C)CC1)c1ccc(Cl)c(Cl)c1	0	/	43	/	0	0
O=C(c1ccc(F)cc1)N1CCCCN2[C@H](C1)[C@H](c1ccc(C#CC3(O)CCCC3)cc1)[C@@H]2CO	42*	/	0	3	0	0
O=C(O)C[C@H]1C=C[C@@H](NC(=O)CCN2CCCCC2)[C@@H](CO)O1	97*	/	/	/	0	0
COc1ccc(NC(=O)N(Cc2cc3cc(C)ccc3[nH]c2=O)CC2CCCO2)cc1 (stereo not given)	2	/	0	-1	0	-2
